One compound from ChEMBL document CHEMBL4330143, “Maximizing ER-α Degradation Maximizes Activity in a Tamoxifen-Resistant Breast Cancer Model: Identification of GDC-0927” (ACS Med Chem Lett, 2019) can be followed below.

Calls of active or inactive are those of the source. The rule behind the calls is not given here. Bounds are passed on as bounds.

One data set has as its target Cytochrome P450 2C9 (Homo sapiens, UniProt P11712). Put plainly: Inhibition of CYP2C9 (unknown origin). In kind it is ADME.
For data set [1], the system named is MCF7. In words: Antitumor activity against tamoxifen-resistant human MCF7 cells xenografted in nude mouse at 100 mg/kg, po daily for 28 days. In kind it is functional, organism-based. Summed up: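 Tamoxifen-resistant MCF-7 tumours grown subcutaneously in mice, with estradiol supplied from subcutaneous 0.72 mg estradiol pellets.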
For orientation: Xenograft models place foreign cells or tissue in a host animal.

In data set [2] the target is T1, Glucocorticoid receptor (Homo sapiens) (UniProt P04150).
T1 sequence (whole entry): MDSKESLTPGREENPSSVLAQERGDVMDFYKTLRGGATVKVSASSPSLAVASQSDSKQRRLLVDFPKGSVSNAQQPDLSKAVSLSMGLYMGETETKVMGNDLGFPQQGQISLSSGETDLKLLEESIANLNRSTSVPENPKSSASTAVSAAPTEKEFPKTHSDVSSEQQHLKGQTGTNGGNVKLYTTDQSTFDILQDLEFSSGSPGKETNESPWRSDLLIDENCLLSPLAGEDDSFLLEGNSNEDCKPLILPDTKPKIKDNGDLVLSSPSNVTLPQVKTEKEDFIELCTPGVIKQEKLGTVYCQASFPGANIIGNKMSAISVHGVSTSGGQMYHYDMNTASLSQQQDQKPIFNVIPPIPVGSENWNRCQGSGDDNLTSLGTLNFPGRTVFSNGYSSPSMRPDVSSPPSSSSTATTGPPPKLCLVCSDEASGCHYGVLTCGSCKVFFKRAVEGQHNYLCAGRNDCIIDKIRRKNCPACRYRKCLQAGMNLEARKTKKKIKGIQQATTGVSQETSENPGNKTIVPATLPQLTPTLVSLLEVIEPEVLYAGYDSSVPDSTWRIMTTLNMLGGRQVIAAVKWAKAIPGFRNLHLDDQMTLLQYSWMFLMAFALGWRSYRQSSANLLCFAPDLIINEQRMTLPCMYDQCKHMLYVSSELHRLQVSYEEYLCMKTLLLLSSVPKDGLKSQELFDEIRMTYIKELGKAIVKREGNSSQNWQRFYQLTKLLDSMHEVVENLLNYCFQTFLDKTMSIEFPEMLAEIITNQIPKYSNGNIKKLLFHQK
In words: Antagonist activity at GR (unknown origin) by transcriptional reporter assay. On the technique in general: A reporter such as luciferase makes a cellular process visible.

Data set [3] can be described thus: Clearance in rat at 10 mg/kg, po daily for 3 days measured on day 3 post last dose. In kind it is ADME, organism-based. The following applies: in vivo.
In data set [4] the target is T1, Glucocorticoid receptor (Homo sapiens). Put plainly: Agonist activity at GR (unknown origin) by transcriptional reporter assay.
In the next data set the target is Cytochrome P450 2C19 (Homo sapiens, UniProt P33261). Put plainly: Competitive inhibition of CYP2C19 (unknown origin). It is filed as ADME.
Chain of Cytochrome P450 2C19 (P33261 whole entry): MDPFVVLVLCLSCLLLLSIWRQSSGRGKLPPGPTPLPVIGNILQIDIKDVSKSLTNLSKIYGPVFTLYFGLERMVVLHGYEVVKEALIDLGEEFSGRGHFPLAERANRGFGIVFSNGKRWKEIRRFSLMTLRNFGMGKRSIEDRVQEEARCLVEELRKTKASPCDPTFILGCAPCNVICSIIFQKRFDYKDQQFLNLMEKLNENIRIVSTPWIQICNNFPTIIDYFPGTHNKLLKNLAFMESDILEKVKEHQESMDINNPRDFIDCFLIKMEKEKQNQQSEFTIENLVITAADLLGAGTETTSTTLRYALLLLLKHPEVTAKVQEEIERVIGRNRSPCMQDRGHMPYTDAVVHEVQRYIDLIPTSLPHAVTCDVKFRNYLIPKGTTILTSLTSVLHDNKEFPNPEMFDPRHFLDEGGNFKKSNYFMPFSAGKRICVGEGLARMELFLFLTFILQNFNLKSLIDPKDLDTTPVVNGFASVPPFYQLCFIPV
Data set [5] in a line: Oral bioavailability in rat at 10 mg/kg daily for 3 days measured on day 3 post last dose. In kind it is ADME, organism-based. The following applies: in vivo.
Data set [6] in a line: Genotoxicity in Salmonella typhimurium TA98 by Ames test. It is filed as toxicity. As to conditions: salmonella enterica subsp. enterica serovar […]. (In the Ames test, an excess of revertant colonies over the control signals mutagenicity.)
Data set [7] addresses T2, Mineralocorticoid receptor (Homo sapiens) (UniProt P08235).
T2 sequence (whole entry): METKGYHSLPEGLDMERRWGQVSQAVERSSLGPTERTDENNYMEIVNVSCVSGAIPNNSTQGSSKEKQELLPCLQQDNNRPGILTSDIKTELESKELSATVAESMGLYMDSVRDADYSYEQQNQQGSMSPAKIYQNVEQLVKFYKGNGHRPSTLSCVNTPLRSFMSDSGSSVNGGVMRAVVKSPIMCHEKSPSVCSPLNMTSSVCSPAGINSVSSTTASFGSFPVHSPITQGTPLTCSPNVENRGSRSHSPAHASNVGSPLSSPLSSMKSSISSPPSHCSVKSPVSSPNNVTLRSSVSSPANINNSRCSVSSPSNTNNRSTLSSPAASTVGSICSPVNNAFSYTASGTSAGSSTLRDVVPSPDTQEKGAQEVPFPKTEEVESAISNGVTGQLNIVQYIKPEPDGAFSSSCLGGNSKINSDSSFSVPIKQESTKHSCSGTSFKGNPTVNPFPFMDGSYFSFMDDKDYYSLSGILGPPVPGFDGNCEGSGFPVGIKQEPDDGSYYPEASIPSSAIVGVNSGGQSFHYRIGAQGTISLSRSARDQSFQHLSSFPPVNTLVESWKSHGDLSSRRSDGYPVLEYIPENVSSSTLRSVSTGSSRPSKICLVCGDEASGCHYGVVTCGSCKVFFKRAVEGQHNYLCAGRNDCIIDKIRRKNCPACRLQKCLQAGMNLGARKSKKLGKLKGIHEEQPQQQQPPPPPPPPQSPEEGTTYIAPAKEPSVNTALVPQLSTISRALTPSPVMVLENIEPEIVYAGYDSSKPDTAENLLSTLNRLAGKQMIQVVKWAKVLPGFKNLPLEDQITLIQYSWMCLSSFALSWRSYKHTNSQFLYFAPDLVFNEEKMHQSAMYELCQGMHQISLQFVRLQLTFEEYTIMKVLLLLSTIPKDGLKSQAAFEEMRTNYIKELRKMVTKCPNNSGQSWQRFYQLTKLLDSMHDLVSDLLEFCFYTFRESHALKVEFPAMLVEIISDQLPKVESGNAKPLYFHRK
Put plainly: Antagonist activity at MR (unknown origin) by transcriptional reporter assay.

Another data set deals with T3, Cytochrome P450 2C8 (Homo sapiens, UniProt P10632).
T3 sequence (P10632 whole entry): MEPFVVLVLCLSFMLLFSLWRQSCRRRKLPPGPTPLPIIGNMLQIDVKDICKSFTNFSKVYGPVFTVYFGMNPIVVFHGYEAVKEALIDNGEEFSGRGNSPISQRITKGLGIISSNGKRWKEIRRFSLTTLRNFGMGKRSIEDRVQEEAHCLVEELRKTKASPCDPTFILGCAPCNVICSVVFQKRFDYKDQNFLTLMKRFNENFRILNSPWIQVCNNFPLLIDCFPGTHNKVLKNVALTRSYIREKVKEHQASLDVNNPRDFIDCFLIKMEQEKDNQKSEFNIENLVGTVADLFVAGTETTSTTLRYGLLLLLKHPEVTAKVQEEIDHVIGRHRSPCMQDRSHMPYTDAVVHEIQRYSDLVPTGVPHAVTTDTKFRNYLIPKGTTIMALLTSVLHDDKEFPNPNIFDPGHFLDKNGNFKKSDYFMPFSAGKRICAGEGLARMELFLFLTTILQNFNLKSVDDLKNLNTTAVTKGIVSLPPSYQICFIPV
In words: Inhibition of CYP2C8 (unknown origin). It is filed as ADME.

The test system of data set [8] is MCF7. In words: Antiproliferative activity against human MCF7 cells after 5 days by CellTiter-Glo assay. As to conditions: MCF7, 120 h.

Chain of Cytochrome P450 2C9 (P11712 whole entry): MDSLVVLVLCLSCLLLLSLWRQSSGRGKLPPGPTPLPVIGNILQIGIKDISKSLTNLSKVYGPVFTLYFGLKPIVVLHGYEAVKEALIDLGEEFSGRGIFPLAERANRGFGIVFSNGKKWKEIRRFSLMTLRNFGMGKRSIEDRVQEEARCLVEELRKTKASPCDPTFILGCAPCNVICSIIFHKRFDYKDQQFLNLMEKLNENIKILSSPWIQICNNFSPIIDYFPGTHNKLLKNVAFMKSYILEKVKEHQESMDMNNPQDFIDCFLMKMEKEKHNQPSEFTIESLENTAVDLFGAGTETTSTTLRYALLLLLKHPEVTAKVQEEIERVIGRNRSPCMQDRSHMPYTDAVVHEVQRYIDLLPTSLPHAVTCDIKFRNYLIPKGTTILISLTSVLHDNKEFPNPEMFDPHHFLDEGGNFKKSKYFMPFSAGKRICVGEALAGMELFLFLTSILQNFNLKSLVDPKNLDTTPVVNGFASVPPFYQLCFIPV

For the compound `CC1=C(c2cccc(O)c2)[C@H](c2ccc(OCCN3CC(CF)C3)cc2)Oc2ccc(O)cc21`, the IC50 (usually the concentration that gives 50% inhibition) at Cytochrome P450 2C9 was 3.2 µM; on Cytochrome P450 2C19, greater than 10 µM; at Cytochrome P450 2C8 it was 3 µM; in the data set on MCF7 [8], 0.0001 µM. Further, the result in the data set on MCF7 [1] was Active. Moreover, the inhibition result in data set [2] and in data set [7] was “inactive” each time. Further, the apparent clearance (CL/F) (as a rule, the apparent clearance, not corrected for the fraction that reaches the circulation) in [3] is greater than 60 mL/min/kg. Also, in data set [4], the outcome was inactive. The bioavailability – broadly, dose-corrected exposure relative to a reference, in per cent – in data set [5] was 10%. In data set [6], the Activity result was “Non-Toxic”.
